High-throughput results deposited in PubChem by several laboratories.
An excerpt weighted towards active compounds, which were near 4.7% of everything screened.
RGS4 block – inhibitors of human RGS4; P49798; HEK293 M3R/RGS4 inducible, Fluo-4 calcium flux; active compounds read high; triggered by carbachol at its EC20; 310,000 tested, 0.45% active; B-score at 10 µM; AID 463165;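 active = B-score, a plate-corrected calcium signal, over three deviations above library mean, with baseline fluorescence within five deviations of library mean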;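 also: RGS4 expression induced by doxycycline in cells with stable M3 receptor; B-score is computed from the integrated fluorescence ratio over baseline after carbachol; higher B-score means a larger calcium signal and so more RGS4 inhibition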
Target sequence (P49798 whole entry, looked up): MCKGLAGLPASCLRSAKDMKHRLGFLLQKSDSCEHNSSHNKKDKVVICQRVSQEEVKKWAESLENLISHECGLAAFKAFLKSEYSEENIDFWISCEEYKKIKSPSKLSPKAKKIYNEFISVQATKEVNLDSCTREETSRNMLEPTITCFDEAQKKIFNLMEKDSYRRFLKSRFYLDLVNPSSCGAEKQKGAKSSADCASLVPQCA
MrgX1 PAM – allosterically activates human MrgX1 receptor signaling | 310,000 tested, 0.63% active | MrgX1-HEK293, Fluo-4 calcium flux, FDSS; active compounds read high | B-score at 10 µM;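 active = plate-corrected calcium response at least 3 library SD above typical, normal starting fluorescence, not activating the receptor alone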;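 also: compound read alongside a low EC10 to EC30 dose of BAM8-22 agonist; peak minus trough fluorescence over baseline measured at the second addition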
Target sequence (Q96LB2 whole entry, looked up): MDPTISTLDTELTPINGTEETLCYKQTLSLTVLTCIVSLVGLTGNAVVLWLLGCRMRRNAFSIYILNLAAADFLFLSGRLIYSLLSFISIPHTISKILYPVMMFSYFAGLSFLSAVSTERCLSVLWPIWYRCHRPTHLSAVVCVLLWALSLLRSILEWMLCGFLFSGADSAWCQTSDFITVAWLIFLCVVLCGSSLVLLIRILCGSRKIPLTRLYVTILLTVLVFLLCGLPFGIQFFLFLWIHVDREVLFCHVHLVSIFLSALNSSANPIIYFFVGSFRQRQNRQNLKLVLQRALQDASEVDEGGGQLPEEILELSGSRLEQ
RGS4 pot – RGS4 potentiation or activation; HEK293 M3R/inducible RGS4, carbachol calcium flux Fluo4; active compounds read low; B-score at 10 µM; 310,000 tested, 0.92% active;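 active = B-score of the integrated calcium signal more than 4 SD below the library mean, with starting fluorescence not abnormally high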;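 also: negative B-score means reduced calcium response which marks RGS4 activation or potentiation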
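test system = M3R-expressing HEK293 line, RGS4 induced by doxycycline | probe or stimulus = carbachol at ECmax as muscarinic agonist stimulus | timing = dye loading 30 min 37 °C, buffer rest 30 min RT | signal = calcium dye Fluo4 fluorescence | evaluation = B score from integrated fluorescence ratio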
Cl transport mod – KCC2 (human) Cl- transport modulation; KCC2 cells, thallium flux FluoZin-2 fluorescence; Q9H2X9; 190,000 tested, 2.2% active; B-score of Tl+ flux slope (higher = more flux/activation; lower = inhibition) at 10 µM;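 active = thallium flux slope and its plate-corrected score both differing from the plate sample mean at a set confidence after two filtering rounds, in either direction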;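 also: slope of fluorescence scaled to starting intensity during 10 to 20 s after thallium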
MrgX1 agonist – activates human MrgX1 receptor signaling; Q96LB2; MrgX1-HEK293 cells, Fluo-4 calcium fluorescence, agonist mode; active compounds read high; B-score at 10 µM; 310,000 tested, 0.44% active; AID 588627;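 active = calcium response B-score plate-corrected fluorescence ratio at least 3 library SD, with starting fluorescence B-score inside 5 SD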
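Test system: Stable human MrgX1 HEK293 cell line | Schedule: Overnight plating before 1 h dye loading | Read-out basis: Baseline-normalised fluorescence change ratio, B-scored | Detection: Kinetic calcium dye fluorescence, Fluo-4 NW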
MrgX1 antag – human MrgX1 receptor antagonism, primary screen; MRGX1-HEK293 calcium flux, Fluo-4, BAM8-22 antagonism; active compounds read low; 310,000 tested, 1.3% active; Q96LB2; B-score at 10 µM;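 active = calcium-response B-score plate-corrected more than 3 library SD below zero, starting fluorescence within 5 deviations, no agonist response on first addition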;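 also: peak minus trough fluorescence over baseline after final BAM8-22 challenge near maximal dose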
MrgX1 antag conf – reconfirmed antagonist of human MrgX1 receptor signaling. shares compounds with MrgX1 antag. MrgX1-HEK293, BAM8-22 calcium flux, Fluo-4; active compounds read low. remaining BAM8-22 calcium response % of control (active compounds read low), % at 10 µM. 2,300 tested, 19% active;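 active = remaining agonist calcium response no higher than 100% minus 3 SD of agonist-only control wells, with starting fluorescence near control levels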;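 also: agonist BAM8-22 given at a near maximal EC90 to ECmax level; peak minus minimum fluorescence divided by baseline after agonist addition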
HEK293 Ca flux – counter-screen for MrgX1 antagonists: effect in parental HEK293 cells. shares compounds with MrgX1 antag. Fluo-4 calcium fluorescence, FDSS. fluorescence ratio F(max-min)/F0 at 10 µM. 4,000 tested, 2% active;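 active = duplicate-averaged calcium fluorescence ratio at least three times the standard deviation of buffer wells, a nonspecific response in parental cells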
HEK293 Ca counter – MrgX1 allosteric activator counter-screen hit in parental HEK293 cells | shares compounds with MrgX1 antag | parental HEK293 calcium flux, Fluo-4 fluorescence ratio; active compounds read high | fluorescence ratio F(max-min)/F0 at 10 µM | 4,000 tested, 0.4% active | AID 624114;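 active = calcium fluorescence ratio, averaged over duplicates, at least 3 SD of the buffer-well ratio, meaning a nonspecific response in receptor-free cells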;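 also: untransfected parental HEK293 lacking MrgX1 used as counterscreen for MrgX1 allosteric activators; fluorescence change taken during the second addition on a kinetic imager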
HEK293 Ca cntr2 – MrgX1 activator counter-screen hit in parental HEK293 cells | fluorescence ratio F(max-min)/F0 at 10 µM | shares compounds with MrgX1 antag | 4,000 tested, 8.7% active | Fluo-4 calcium fluorescence (FDSS); active compounds read high;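 active = calcium fluorescence ratio at least three times the spread of buffer wells, meaning a non-specific response in parental cells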
Numbers without * were called inactive.

Cc1ccc(-n2cc(CCCCCCCCC(=O)O)nn2)cc1 was read as RGS4 block inactive, MrgX1 PAM inactive, RGS4 pot inactive, MrgX1 agonist inactive and MrgX1 antag inactive.
Screening COC(C(=O)N1CCC(n2nccc2NC(=O)C2CC2)CC1)c1ccccc1 (centres undefined) returned RGS4 block inactive, MrgX1 PAM inactive, RGS4 pot inactive, MrgX1 agonist inactive and MrgX1 antag inactive.
For COc1ccc2oc(C(=O)OCC(=O)NCc3ccco3)c(C)c2c1 the results were RGS4 block inactive, MrgX1 PAM inactive, RGS4 pot inactive, MrgX1 agonist inactive, MrgX1 antag -6.4*, MrgX1 antag conf inactive, HEK293 Ca flux inactive, HEK293 Ca counter inactive and HEK293 Ca cntr2 inactive.
Screening COc1ccccc1C(=O)N1CCN(CCc2ccccc2)CC1 returned RGS4 block inactive, MrgX1 PAM inactive, RGS4 pot inactive, Cl transport mod 0.53, MrgX1 agonist inactive, MrgX1 antag -5.4*, MrgX1 antag conf inactive, HEK293 Ca flux inactive, HEK293 Ca counter inactive and HEK293 Ca cntr2 inactive.
CC(C)Oc1ccc(C(CCN)C2CCCCC2)cc1 (centres undefined) was read as RGS4 block inactive, MrgX1 PAM inactive, RGS4 pot inactive, MrgX1 agonist inactive, MrgX1 antag -4.7*, MrgX1 antag conf inactive, HEK293 Ca flux inactive, HEK293 Ca counter inactive and HEK293 Ca cntr2 inactive.
`Cc1ccc(CN2CCN(Cc3ccccc3)C(CCO)C2)s1` (centres undefined) gave RGS4 block inactive, MrgX1 PAM inactive, RGS4 pot inactive, MrgX1 agonist inactive and MrgX1 antag inactive.
C=CCNC(=O)c1ccc(C(=O)c2ccccc2)cc1 was read as RGS4 block inactive, MrgX1 PAM inactive, RGS4 pot inactive, MrgX1 agonist inactive and MrgX1 antag inactive.
Cc1cccc(C)c1NC(=O)CN1C(=O)S/C(=C\c2cccn2-c2cccc(C(=O)O)c2)C1=O was read as RGS4 block inactive, MrgX1 PAM inactive, RGS4 pot inactive, MrgX1 agonist inactive and MrgX1 antag inactive.
CC(=O)NN1C(=O)c2ccccc2NC1c1ccc([N+](=O)[O-])o1 (centres undefined) was read as RGS4 block inactive, MrgX1 PAM inactive, RGS4 pot inactive, Cl transport mod -0.37, MrgX1 agonist inactive and MrgX1 antag inactive.
`CC(C)(C)c1cc(C(=O)C[n+]2ccc(C(=O)NCCCO)cc2)cc(C(C)(C)C)c1O` gave RGS4 block inactive, MrgX1 PAM inactive, RGS4 pot inactive, Cl transport mod 0.0076, MrgX1 agonist inactive and MrgX1 antag inactive.
COc1ccc(C(=O)NCCCNC(=O)c2cccnc2)cc1Br was read as RGS4 block inactive, MrgX1 PAM inactive, RGS4 pot inactive, MrgX1 agonist inactive and MrgX1 antag inactive.
Screening NC1=NC(c2ccccc2Cl)n2c(nc3ccccc32)N1 (centres undefined) returned RGS4 block inactive, MrgX1 PAM inactive, RGS4 pot inactive, Cl transport mod -2.4, MrgX1 agonist inactive, MrgX1 antag -8.6*, MrgX1 antag conf inactive, HEK293 Ca flux inactive, HEK293 Ca counter inactive and HEK293 Ca cntr2 inactive.
Screening CCSc1nc2sc3c(c2c(=O)n1CC)CC(C)(C)OC3 returned RGS4 block inactive, MrgX1 PAM inactive, RGS4 pot inactive, Cl transport mod -2.2, MrgX1 agonist inactive, MrgX1 antag -7.1*, MrgX1 antag conf inactive, HEK293 Ca flux inactive, HEK293 Ca counter inactive and HEK293 Ca cntr2 inactive.
CCOC(=O)CCC(=O)O[C@H]1[C@H](O[C@@H]2[C@@H](C)[C@H](O[C@H]3C[C@@](C)(OC)[C@@H](O)[C@H](C)O3)[C@@H](C)C(=O)O[C@H](CC)[C@@](C)(O)[C@H](O)[C@@H](C)C(=O)[C@H](C)C[C@@]2(C)O)O[C@H](C)C[C@@H]1N(C)C was read as RGS4 block inactive, MrgX1 PAM inactive, RGS4 pot inactive, Cl transport mod -1.2, MrgX1 agonist inactive, MrgX1 antag -11*, MrgX1 antag conf inactive, HEK293 Ca flux inactive, HEK293 Ca counter inactive and HEK293 Ca cntr2 inactive.
For O=C(c1cccc(-n2cccc2)c1)N1CCN(S(=O)(=O)c2c(F)cccc2F)CC1 the results were RGS4 block inactive, MrgX1 PAM inactive, RGS4 pot inactive, MrgX1 agonist inactive, MrgX1 antag -6.1*, MrgX1 antag conf inactive, HEK293 Ca flux inactive, HEK293 Ca counter inactive and HEK293 Ca cntr2 inactive.
Cc1ccc(NC(=O)Nc2ccc(F)cc2)cc1Cl was read as RGS4 block inactive, MrgX1 PAM inactive, RGS4 pot inactive, Cl transport mod -0.074, MrgX1 agonist inactive, MrgX1 antag -6.1*, MrgX1 antag conf 71%*, HEK293 Ca flux inactive, HEK293 Ca counter inactive and HEK293 Ca cntr2 inactive.
For CC(NS(=O)(=O)c1ccccc1)C1CC2CCC1C2 (centres undefined) the results were RGS4 block inactive, MrgX1 PAM inactive, RGS4 pot inactive, MrgX1 agonist inactive and MrgX1 antag inactive.
Screening O=C(Nc1cn(-c2ccccc2)nc1-c1ccc(F)cc1)c1ccccc1 returned RGS4 block inactive, MrgX1 PAM inactive, RGS4 pot inactive, Cl transport mod 0.57, MrgX1 agonist inactive, MrgX1 antag -5.3*, MrgX1 antag conf 81%*, HEK293 Ca flux inactive, HEK293 Ca counter inactive and HEK293 Ca cntr2 inactive.
For CCOC(=O)c1c(C)nsc1NC(=O)C1CCCCC1 the results were RGS4 block inactive, MrgX1 PAM inactive, RGS4 pot inactive, MrgX1 agonist inactive and MrgX1 antag inactive.
